Experimental data taken from ChEMBL document CHEMBL1255379, “Evaluation of Etest method for determining isavuconazole MICs against Cryptococcus gattii and Cryptococcus neoformans” (2008).
≈ marks a conversion by molar mass, not a printed value.

How the values were obtained:
[1] = tested on: Cryptococcus gattii species complex; test: Antimicrobial activity against Cryptococcus gattii by broth microdilution method; assay type: functional, Cryptococcus bacillisporus
Summary of the method: (§1)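 CLSI M27-A2 broth microdilution in RPMI 1640 with L-glutamine, no bicarbonate, MOPS-buffered to pH 7.0. Isavuconazole stock in DMSO; final concentrations 0.015 to 8 μg/ml. Inoculum 0.5 × 10³ to 2.5 × 10³ cells/ml from subcultured isolates. Incubated at 35°C. MIC read at 48 and 72 h as 50% reduction in turbidity versus drug-free control. Candida krusei ATCC 6258 and C. parapsilosis ATCC 22019 served as quality controls.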

Cryptococcus neoformans [2] = test: Antimicrobial activity against Cryptococcus neoformans by Etest method; assay type: functional
Summary of the method: (§2)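 Isolates (clinical and environmental), maintained in sterile water or glycerol broth, subcultured at least twice on Sabouraud dextrose agar. Suspension adjusted to 0.5 McFarland and swabbed onto RPMI agar plates with 2% glucose; isavuconazole Etest strips applied. Incubated at 35°C, read at 48 and 72 h. MIC taken where prominent growth reduction meets the strip, raised to the next twofold level.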

[3] = tested on: Cryptococcus gattii species complex; test: Antimicrobial activity against Cryptococcus gattii by Etest method; assay type: functional, Cryptococcus bacillisporus; summary of the method: as §2
Cryptococcus neoformans [4] = test: Antimicrobial activity against Cryptococcus neoformans by broth microdilution method; assay type: functional; summary of the method: as §1

Q: Which results are given for C[C@@H](c1nc(-c2ccc(C#N)cc2)cs1)[C@](O)(Cn1cncn1)c1cc(F)ccc1F [ISAVUCONAZOLE]?
A: MIC [1]: ≤ 0.015 µg/mL; MIC50 [1]: 0.03 µg/mL (≈ 0.0686 µM); MIC90 [1]: 0.06 µg/mL (≈ 0.137 µM); MIC (Cryptococcus neoformans [2]): 0.002 µg/mL (≈ 0.00457 µM); MIC50 (Cryptococcus neoformans [2]): 0.023 µg/mL (≈ 0.0526 µM); MIC90 (Cryptococcus neoformans [2]): 0.047 µg/mL (≈ 0.107 µM); MIC [3]: 0.003 µg/mL (≈ 0.00686 µM); MIC50 [3]: 0.032 µg/mL (≈ 0.0731 µM); MIC90 [3]: 0.125 µg/mL (≈ 0.286 µM); MIC (Cryptococcus neoformans [4]): ≤ 0.015 µg/mL; MIC50 (Cryptococcus neoformans [4]): ≤ 0.015 µg/mL; MIC90 (Cryptococcus neoformans [4]): 0.06 µg/mL (≈ 0.137 µM)
